“And” between values parts separate entries of the source, which are not always exact repeats. Identical values can stand only once. The source made the active and inactive calls. The calls are words filed in the database; no cut-off is given here.
Tests used:
Format in all cases: functional
Cavia porcellus = organism: Cavia porcellus; assay: Agonist activity in guinea pig ileum preparation
Method in brief: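 Electrically stimulated guinea pig ileum. Agonist IC50 is derived from concentration-response curves, with the number of experiments noted for each. In a separate run, tissue is depleted of functional μ receptors by preincubation with β-FNA before the agonist curve is repeated.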

Mus musculus [1] = organism: Mus musculus; assay: Antagonist activity in mouse vas deferens preparation.
[2] = Irreversible antagonist activity is measured from the ratio of agonist activity (IC50) to that of the control (morphine).
Method in brief: (§1)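 Electrically stimulated guinea pig ileum or mouse vas deferens. Tissue is incubated 30 min with 200 nM compound, then washed 20 times. […] Number of experiments is noted.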

Mus musculus [3] = assay: Mice were intracerebroventricularly injected with 10 nmol and challenged with a 10 mg/kg subcutaneous dose of morphine sulfate; percentage of animals exhibiting analgesia was reported, after 24 hr
[4] = Irreversible antagonist activity is measured from the ratio of agonist activity (IC50) to that of the control (ethylketazocine).; method in brief: as §1
Mus musculus [5] = assay: Mice were intracerebroventricularly injected with 10 nmol and challenged with a 10 mg/kg subcutaneous dose of morphine sulfate; percentage of animals exhibiting analgesia was reported, after 2 hr
Mus musculus [6] = assay: Analgesic activity by tail-flick procedure, after intracerebroventricular administration in mice. Compound is inactive at 10 nmol/mouse
Mus musculus [7] = assay: Mice were intracerebroventricularly injected with 10 nmol and challenged with a 10 mg/kg subcutaneous dose of morphine sulfate; percentage of animals exhibiting analgesia was reported, after 0.5 hr
Mus musculus [8] = assay: analgesic activity by tail-flick procedure, after intracerebroventricular administration in mice; Compound is inactive at 10 nmol/mouse
Mus musculus [9] = assay: Analgesic activity, 30 min after subcutaneous administration of the compound, in mice

Row | SMILES | IC50 (Cavia porcellus) | IC50 (Mus musculus [1]) | Dose (Mus musculus [3]) | Ratio [4] | Dose (Mus musculus [5]) | further results
1 | CCOc1ccc2c(c1)C1(C)CCN(CC3CC3)C(C2=O)C1C (configuration not stated) [ETHYLKETAZOCINE] | 1.6 nM |  |  |  |  | 
2 | CC(C)C[C@@H](NC(=O)[C@H](Cc1ccccc1)NC(=O)CNC(=O)[C@@H](C)NC(=O)[C@@H](N)Cc1ccc(O)cc1)C(=O)O [DADLE] |  | 0.22 nM |  |  |  | 
3 | CN1CCC23c4c5ccc(O)c4O[C@H]2C(=O)C=CC3C1C5 (some centres not stated) | 108 nM | 47 nM | 67% | 0.92 | 80% | Ratio [2]: 0.67 and 0.68; ED50 (Mus musculus [6]): 11.1 nM mouse-1
4 | O=C1C=CC2C3Cc4ccc(O)c5c4C2(CCN3CC2CC2)[C@H]1O5 (some centres not stated) | 300 nM | 300 nM | 67% | 0.82 | 60% | Dose (Mus musculus [7]): 10%; ED50 (Mus musculus [8]): inactive
5 | CN1CC[C@]23c4c5ccc(O)c4O[C@H]2[C@@H](O)C=C[C@H]3[C@H]1C5 [MORPHINE] |  |  |  |  |  | ED50 (Mus musculus [9]): 2.8 nM mouse-1
